Measurements reported in BindingDB's records for doi:10.1016/j.bmcl.2018.04.005 (Shanghai Institute of Materia Medica, 2018).

Molecular target: T1, Sortase family protein (Staphylococcus aureus, UniProt Q9S446)
T1 sequence (Q9S446 whole entry): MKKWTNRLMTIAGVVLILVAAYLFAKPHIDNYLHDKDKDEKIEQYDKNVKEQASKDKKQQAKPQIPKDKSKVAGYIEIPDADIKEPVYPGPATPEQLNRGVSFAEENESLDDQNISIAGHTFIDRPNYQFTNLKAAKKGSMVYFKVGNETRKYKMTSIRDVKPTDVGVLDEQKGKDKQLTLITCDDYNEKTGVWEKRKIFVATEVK
Assay: Inhibition of Staphylococcus aureus SrtA deltaN24 mutant assessed as decrease in transpeptidation of IsdA (64 to 323 residues) incubated for 1.25 hrs in presence of NH2-Gly3 nucleophile by SDS-PAGE method
In short: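 Recombinant, affinity-purified IsdA64-323 (a natural SrtA substrate from S. aureus) is incubated with purified SrtAΔN24 and NH2-Gly3 nucleophile, with or without test compound. Cleavage at the sorting signal gives the transpeptidation product, which is resolved by SDS-PAGE. Inhibition is judged from partial or complete blockade of product formation. Used as a counter-screen against FRET false positives.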

| SMILES | IC50 [µM] |
| --- | --- |
| CC(C)=CC[C@H](O)c1cc(O)c2c(c1O)C(=O)C=CC2=O | 5 |
| CC(C)C=CC(=O)c1cc(O)c2c(O)ccc(O)c2c1O [5,8-Dihydroxy-2-(1-hydroxy-4-methyl-pent-3-enyl)-[1,4]naphthoquinone] | 5 |
